Published values of several laboratories.
Target: Peripheral plasma membrane protein CASK (CASK, Homo sapiens, UniProt O14936)
Residues used in one study (O14936 1-926): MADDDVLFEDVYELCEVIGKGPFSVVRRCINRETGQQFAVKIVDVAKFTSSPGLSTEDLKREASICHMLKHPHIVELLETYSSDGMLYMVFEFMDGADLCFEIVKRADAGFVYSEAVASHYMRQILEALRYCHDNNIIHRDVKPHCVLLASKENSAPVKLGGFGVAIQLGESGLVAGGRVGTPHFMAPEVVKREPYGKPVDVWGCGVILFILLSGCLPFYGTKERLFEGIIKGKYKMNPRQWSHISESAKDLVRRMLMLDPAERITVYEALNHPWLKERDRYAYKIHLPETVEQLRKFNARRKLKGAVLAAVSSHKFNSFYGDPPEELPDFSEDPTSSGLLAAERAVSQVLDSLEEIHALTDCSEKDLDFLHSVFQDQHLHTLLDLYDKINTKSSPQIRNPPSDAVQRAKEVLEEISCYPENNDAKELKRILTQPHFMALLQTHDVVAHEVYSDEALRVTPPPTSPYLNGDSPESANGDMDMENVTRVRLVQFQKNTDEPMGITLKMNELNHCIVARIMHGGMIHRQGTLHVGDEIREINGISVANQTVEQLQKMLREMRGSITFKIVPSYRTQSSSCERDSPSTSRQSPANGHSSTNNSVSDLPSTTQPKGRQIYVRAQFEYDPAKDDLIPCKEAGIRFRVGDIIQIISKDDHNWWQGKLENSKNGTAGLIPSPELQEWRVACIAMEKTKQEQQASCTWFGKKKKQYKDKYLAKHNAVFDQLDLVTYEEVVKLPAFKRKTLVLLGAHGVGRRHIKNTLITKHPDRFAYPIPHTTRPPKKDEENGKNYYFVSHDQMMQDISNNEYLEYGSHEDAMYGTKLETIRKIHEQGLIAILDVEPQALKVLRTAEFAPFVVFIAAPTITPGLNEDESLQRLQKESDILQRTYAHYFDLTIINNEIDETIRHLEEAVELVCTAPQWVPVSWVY

O=c1nc(-c2ccccn2)sc2ccccc12  remaining binding (binding; competition with immobilised ligand; 1 µM): 84%
COc1ccnn2ncc(-c3ccnc(N(C)C)n3)c12  remaining binding (binding; 1 µM): 96%
COc1cnc(Nc2cccc(S(N)(=O)=O)c2)nc1N1CCN(c2ccccc2)CC1  remaining binding (binding; competition with immobilised ligand; 1 µM): 95%
COc1ncc2cc3ccccc3nc2c1C#N  remaining binding (cell-free assay; competition with immobilised ligand; 5 µM): 99%
COc1cnc(Nc2cccc(S(N)(=O)=O)c2)nc1N1CCN(c2ccccc2)C(=O)C1  remaining binding (binding; competition with immobilised ligand; 1 µM): 79%
Cn1nc(C(=O)NCc2ccc(C(=O)O)cc2)cc1-c1ccc2[nH]ccc2c1  remaining binding (cell-free assay; competition with immobilised ligand; 0.1 µM): 69%
O=C(NCCCN1CCOCC1)c1ccc(Nc2ncc(Cl)c(-c3ccc(Cl)s3)n2)cc1  remaining binding (binding; competition with immobilised ligand; 1 µM): 98%
CCC(=N\O)/C(C)=C/c1ccc(F)cc1  remaining binding (cell-free assay; competition with immobilised ligand; 1 µM): 70%
O=C(NCCCN1CCOCC1)c1ccc(Nc2nccc(-c3cc4ccccc4s3)n2)cc1  remaining binding (binding; competition with immobilised ligand; 1 µM): 100%
C[C@H]1CCN(c2nccc(-c3cnn4ncccc34)n2)C1  remaining binding (binding; 1 µM): 74%
Cc1c(NC(=O)c2cc(C(N)=O)nc3cc(F)ccc23)c(C(F)(F)F)nn1Cc1ccc(C#N)cc1  remaining binding (cell-free assay; competition with immobilised ligand; 1 µM): 71%
C[C@@H](c1ccc(-n2cnc3c(N)ncnc32)cc1)N1CCc2nn(C)c(Cc3ccccc3)c2C1=O  remaining binding (binding; competition with immobilised ligand; 0.1 µM): 80%
CN(c1nccc(-c2cnn3ncccc23)n1)C1CC1  remaining binding (binding; 1 µM): 100%
O=C(Nc1c[nH]nc1C(=O)NC1CCNCC1)c1cc(F)cc(F)c1  remaining binding (binding; competition with immobilised ligand; 1 µM): 66%
O=C(O)[C@@H]1[C@@H](Cn2nnc3ccccc3c2=O)CC[C@H]1C(=O)c1ccc(OCCC2CCOCC2)cc1  remaining binding (cell-free assay; competition with immobilised ligand; 1 µM): 100%
CC1CCCN1c1nccc(-c2cnn3ncccc23)n1 (stereo not drawn)  remaining binding (binding; competition with immobilised ligand; 1 µM): 100%
FC(F)(F)Oc1cccc(-c2cnc3ccc(-c4ccncc4)nn23)c1  remaining binding (cell-free assay; competition with immobilised ligand; 5 µM): 50%
N[C@H]1CCN(c2nccc(-c3cnn4ncccc34)n2)C1  remaining binding (binding; competition with immobilised ligand; 1 µM): 100%
O=C(c1ccc(Nc2ncc(Cl)c(-c3ccc(Cl)s3)n2)cc1)N1CCC(N2CCCC2)CC1  remaining binding (binding; competition with immobilised ligand; 1 µM): 87%
FC(F)(F)c1ccc2c(c1)nc(-c1cccnc1)n2C1CC1  remaining binding (cell-free assay; competition with immobilised ligand; 1 µM): 100%
CN(C)c1ncc(F)c(-c2cnn3ncccc23)n1  remaining binding (binding; competition with immobilised ligand; 1 µM): 79%
